Assays:
Type in all cases: functional
CAKI-1 = experiment: Antitumor activity against human Caki1 cells after 48 hrs by SRB assay; details: CAKI-1, 48 h; for CC50: read-out: LC50 (the source's name)
In short: (§1)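 NCI-60 human tumour cell panel run under the National Cancer Institute Drug Evaluation Branch protocol. Compounds passing a single-dose prescreen were retested on all lines at five 10-fold dilutions. Growth was expressed as percent growth of treated cells. Response parameters were GI50 (molar concentration giving 50% growth inhibition), TGI (total growth inhibition) and LC50 (median lethal concentration).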

MDA-MB-468 = experiment: Antitumor activity against human MDA-MB-468 cells after 48 hrs by SRB assay; details: MDA-MB-468, 48 h; for CC50: read-out: LC50 (the source's name); in short: as §1
U-251 = experiment: Antitumor activity against human U251 cells after 48 hrs by SRB assay; details: U-251, 48 h; for CC50: read-out: LC50 (the source's name)
In short: (§2)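 NCI-60 human cancer cell line panel run under the NCI Drug Evaluation Branch protocol. Compounds were first screened at a single dose. Those meeting preset inhibition thresholds were retested at five 10-fold dilutions. Output was percent growth of treated cells, given as % growth inhibition. GI50, TGI and LC50 values were derived from the five-dose data.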

OVCAR-4 = experiment: Antitumor activity against human OVCAR4 cells after 48 hrs by SRB assay; details: OVCAR-4, 48 h; for CC50: read-out: LC50 (the source's name); in short: as §1
T47D = experiment: Antitumor activity against human T47D cells after 48 hrs by SRB assay; details: for CC50: read-out: LC50 (the source's name); in short: as §2
[1] = Antitumor activity against human […] cells after 48 hrs by SRB assay; details: for CC50: read-out: LC50 (the source's name); in short: as §1
NCI-H226 = experiment: Antitumor activity against human NCI-H226 cells after 48 hrs by SRB assay; details: NCI-H226, 48 h; for CC50: read-out: LC50 (the source's name); in short: as §1
BT-549 = experiment: Antitumor activity against human BT549 cells after 48 hrs by SRB assay; details: BT-549, 48 h; for CC50: read-out: LC50 (the source's name); in short: as §1
EKVX = experiment: Antitumor activity against human EKVX cells after 48 hrs by SRB assay; details: for CC50: read-out: LC50 (the source's name); in short: as §1
HCT-15 = experiment: Antitumor activity against human HCT15 cells after 48 hrs by SRB assay; details: HCT-15, 48 h; for CC50: read-out: LC50 (the source's name); in short: as §1
COLO 205 = experiment: Antitumor activity against human COLO205 cells after 48 hrs by SRB assay; details: COLO 205, 48 h; in short: as §1
TK-10 = experiment: Antitumor activity against human TK10 cells after 48 hrs by SRB assay; details: TK-10, 48 h; for CC50: read-out: LC50 (the source's name); in short: as §2
MDA-MB-231 = experiment: Antitumor activity against human MDA-MB-231 cells after 48 hrs by SRB assay; details: MDA-MB-231, 48 h; for CC50: read-out: LC50 (the source's name); in short: as §1
HCT-116 = experiment: Antitumor activity against human HCT116 cells after 48 hrs by SRB assay; details: HCT-116, 48 h; for CC50: read-out: LC50 (the source's name); in short: as §1
NCI/ADR-RES = experiment: Antitumor activity against human NCI/ADR-RES cells after 48 hrs by SRB assay; details: for CC50: read-out: LC50 (the source's name); in short: as §1
CCRF-CEM = experiment: Antitumor activity against human CCRF-CEM cells after 48 hrs by SRB assay; in short: as §1
IGROV-1 = experiment: Antitumor activity against human IGROV1 cells after 48 hrs by SRB assay; details: IGROV-1, 48 h; in short: as §1
HOP-62 = experiment: Antitumor activity against human HOP62 cells after 48 hrs by SRB assay; details: HOP-62, 48 h; for CC50: read-out: LC50 (the source's name); in short: as §1
A498 = experiment: Antitumor activity against human A498 cells after 48 hrs by SRB assay; details: A498, 48 h; for CC50: read-out: LC50 (the source's name); in short: as §1
SNB-75 = experiment: Antitumor activity against human SNB75 cells after 48 hrs by SRB assay; details: SNB-75, 48 h; in short: as §1
OVCAR-5 = experiment: Antitumor activity against human OVCAR5 cells after 48 hrs by SRB assay; details: OVCAR-5, 48 h; for CC50: read-out: LC50 (the source's name); in short: as §1
SR = experiment: Antitumor activity against human SR cells after 48 hrs by SRB assay; in short: as §1
K562 = experiment: Antitumor activity against human K562 cells after 48 hrs by SRB assay; details: K562, 48 h; in short: as §1
SK-MEL-28 = experiment: Antitumor activity against human SK-MEL-28 cells after 48 hrs by SRB assay; details: SK-MEL-28, 48 h; in short: as §1
PC-3 = experiment: Antitumor activity against human PC3 cells after 48 hrs by SRB assay; details: PC-3, 48 h; in short: as §1

For `Cc1cc2nc(-c3c(N)ncc(C#N)c3-c3ccc(Cl)cc3)[nH]c2cc1C`, the GI50 (CAKI-1) was 12.1 µM, the TGI (CAKI-1) was over 100 µM and the CC50 (CAKI-1) was over 100 µM. For the same molecule, the GI50 (MDA-MB-468) was 12.4 µM, the TGI (MDA-MB-468) was 51.5 µM and the CC50 (MDA-MB-468) was over 100 µM. It also gave a GI50 (U-251) of 5.48 µM, a TGI (U-251) of 21.4 µM and a CC50 (U-251) of 66.2 µM. It also gave a GI50 (OVCAR-4) of 4.4 µM, a TGI (OVCAR-4) of 25.4 µM and a CC50 (OVCAR-4) of over 100 µM. For the same molecule, the GI50 (T47D) was 4.63 µM, the TGI (T47D) was over 100 µM and the CC50 (T47D) was over 100 µM. For the same molecule, the GI50 [1] was 19.8 µM, the TGI [1] was 84.2 µM and the CC50 [1] was over 100 µM. The GI50 (NCI-H226) was 15 µM, the TGI (NCI-H226) was 46.3 µM and the CC50 (NCI-H226) was 100 µM. It also gave a GI50 (BT-549) of 37.6 µM, a TGI (BT-549) of over 100 µM and a CC50 (BT-549) of over 100 µM. For the same molecule, the GI50 (EKVX) was 14.4 µM, the TGI (EKVX) was 76.7 µM and the CC50 (EKVX) was over 100 µM. For the same molecule, the GI50 (HCT-15) was 30.6 µM, the TGI (HCT-15) was over 100 µM and the CC50 (HCT-15) was over 100 µM. The GI50 (COLO 205) was 6.24 µM, the LC50 (COLO 205) was over 100 µM and the TGI (COLO 205) was 83.4 µM. It also gave a GI50 (TK-10) of 4.67 µM, a TGI (TK-10) of 21.3 µM and a CC50 (TK-10) of 69.5 µM. For the same molecule, the GI50 (MDA-MB-231) was 10.5 µM, the TGI (MDA-MB-231) was 44.2 µM and the CC50 (MDA-MB-231) was over 100 µM. For the same molecule, the GI50 (HCT-116) was 3.47 µM, the TGI (HCT-116) was 19.7 µM and the CC50 (HCT-116) was 66.3 µM. For the same molecule, the GI50 (NCI/ADR-RES) was 15.7 µM, the TGI (NCI/ADR-RES) was over 100 µM and the CC50 (NCI/ADR-RES) was over 100 µM. The GI50 (CCRF-CEM) was 24.6 µM, the LC50 (CCRF-CEM) was over 100 µM and the TGI (CCRF-CEM) was over 100 µM. For the same molecule, the GI50 (IGROV-1) was 18.7 µM, the LC50 (IGROV-1) was over 100 µM and the TGI (IGROV-1) was over 100 µM. The GI50 (HOP-62) was 6.36 µM, the TGI (HOP-62) was 21.7 µM and the CC50 (HOP-62) was 55.9 µM. It also gave a GI50 (A498) of 11.8 µM, a TGI (A498) of 59.2 µM and a CC50 (A498) of over 100 µM. It also gave a GI50 (SNB-75) of 12.9 µM, an LC50 (SNB-75) of 81.3 µM and a TGI (SNB-75) of 32.4 µM. The GI50 (OVCAR-5) was 14.7 µM, the TGI (OVCAR-5) was over 100 µM and the CC50 (OVCAR-5) was over 100 µM. For the same molecule, the GI50 (SR) was 28.7 µM, the LC50 (median lethal concentration) (SR) was over 100 µM and the TGI (SR) was over 100 µM. It also gave a GI50 (K562) of 31.5 µM, an LC50 (K562) of over 100 µM and a TGI (K562) of over 100 µM. It also gave a GI50 (SK-MEL-28) of 5.8 µM, an LC50 (median lethal concentration) (SK-MEL-28) of over 100 µM and a TGI (SK-MEL-28) of 40.2 µM.

`COc1ccc(-c2c(C#N)cnc(N)c2-c2nc3cc(C)c(C)cc3[nH]2)cc1` showed a GI50 (CAKI-1) of 14.6 µM, a TGI (CAKI-1) of over 100 µM and a CC50 (CAKI-1) of over 100 µM. The GI50 (MDA-MB-468) was 6.22 µM, the TGI (MDA-MB-468) was 23.1 µM and the CC50 (MDA-MB-468) was 68 µM. For the same molecule, the GI50 (U-251) was 3.65 µM, the TGI (U-251) was 12.7 µM and the CC50 (U-251) was 53.9 µM. It also gave a GI50 (OVCAR-4) of 22.5 µM, a TGI (OVCAR-4) of over 100 µM and a CC50 (OVCAR-4) of over 100 µM. It also gave a GI50 (T47D) of 15.4 µM, a TGI (T47D) of over 100 µM and a CC50 (T47D) of over 100 µM. It also gave a GI50 [1] of 9.8 µM, a TGI [1] of 65.7 µM and a CC50 [1] of over 100 µM. It also gave a GI50 (NCI-H226) of 16.4 µM, a TGI (NCI-H226) of over 100 µM and a CC50 (NCI-H226) of over 100 µM. The GI50 (BT-549) was 30.6 µM, the TGI (BT-549) was over 100 µM and the CC50 (BT-549) was over 100 µM. For the same molecule, the GI50 (PC-3) was 8.86 µM, the GI50 (EKVX) was 15.8 µM and the TGI (EKVX) was over 100 µM. For the same molecule, the CC50 (EKVX) was over 100 µM, the GI50 (HCT-15) was 5.81 µM and the TGI (HCT-15) was over 100 µM. It also gave a CC50 (HCT-15) of over 100 µM, a GI50 (COLO 205) of 7.78 µM and an LC50 (COLO 205) of over 100 µM. The TGI (COLO 205) was 63.7 µM, the GI50 (TK-10) was 5.94 µM and the TGI (TK-10) was 26.4 µM. For the same molecule, the CC50 (TK-10) was 99.6 µM, the GI50 (MDA-MB-231) was 8.28 µM and the TGI (MDA-MB-231) was over 100 µM. For the same molecule, the CC50 (MDA-MB-231) was over 100 µM, the GI50 (HCT-116) was 4.63 µM and the TGI (HCT-116) was over 100 µM. The CC50 (HCT-116) was over 100 µM, the GI50 (NCI/ADR-RES) was 6.84 µM and the TGI (NCI/ADR-RES) was over 100 µM. The CC50 (NCI/ADR-RES) was over 100 µM, the GI50 (CCRF-CEM) was 25.6 µM and the LC50 (CCRF-CEM) was over 100 µM. For the same molecule, the TGI (CCRF-CEM) was over 100 µM, the GI50 (IGROV-1) was 16 µM and the LC50 (IGROV-1) was over 100 µM. For the same molecule, the TGI (IGROV-1) was over 100 µM, the GI50 (HOP-62) was 3.65 µM and the TGI (HOP-62) was 14.4 µM. The CC50 (HOP-62) was 45.2 µM, the GI50 (A498) was 10.7 µM and the TGI (A498) was 63.6 µM. It also gave a CC50 (A498) of over 100 µM, a GI50 (SNB-75) of 2.36 µM and an LC50 (SNB-75) of 32.4 µM. The TGI (SNB-75) was 8.19 µM, the GI50 (OVCAR-5) was 52.4 µM and the TGI (OVCAR-5) was over 100 µM. The CC50 (OVCAR-5) was over 100 µM, the GI50 (SR) was 5.64 µM and the LC50 (median lethal concentration) (SR) was over 100 µM. It also gave a TGI (SR) of over 100 µM, a GI50 (K562) of 6.03 µM and an LC50 (K562) of over 100 µM. It also gave a TGI (K562) of over 100 µM, a GI50 (SK-MEL-28) of 17.2 µM and an LC50 (median lethal concentration) (SK-MEL-28) of over 100 µM. For the same molecule, the TGI (SK-MEL-28) was over 100 µM.

— ChEMBL document CHEMBL1821649, “Synthesis, characterization of some benzazoles bearing pyridine moiety: search for novel anticancer agents” (2011)
